Experimental data taken from ChEMBL document CHEMBL3352384, “Synthesis and biological activity of new salicylanilide N,N-disubstituted carbamates and thiocarbamates” (Bioorg Med Chem, 2014).
Converted amounts (≈) assume the structure as drawn.

Columns and labels:
HepG2 = test: Cytotoxicity against human HepG2 cells assessed as reduction in cell viability after 24 hrs by MTS assay; format: cell-based; details: HepG2, 24 h
Procedure, shortened: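 HepG2 hepatocellular carcinoma cells (passage 3–4) were grown in Eagle's MEM with 10% FBS, 1% L-glutamine and non-essential amino acids. Compounds were added from DMSO at eight concentrations in triplicate, with 10% DMSO as the 0% viability control. Viability was read by tetrazolium salt reduction (CellTiter 96 AQueous One). IC50 is the concentration reducing viability to 50% of control.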

Mycobacterium kansasii [1] = test: Antimycobacterial activity against Mycobacterium kansasii 235/80 assessed as complete growth inhibition after 21 days; format: functional; details: 235/80, 504 h
Procedure, shortened: (§1)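 Dilutions of M. kansasii inoculum were 10-4 for strain 235/80 and 10-5 for clinical isolate 6509/96. MIC was the lowest concentration giving complete growth inhibition, run in quadruplicate and repeated twice.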

[2] = Inhibition of Mycobacterium tuberculosis H37Rv isocitrate lyase assessed as glyoxylate phenyl hydrazone formation at 10 uM
Mycobacterium kansasii [3] = test: Antimycobacterial activity against clinical isolate Mycobacterium kansasii 6509/96 assessed as complete growth inhibition after 21 days; format: functional; details: 6509/96, 504 h; procedure, shortened: as §1
[4] = test system: Mycobacterium tuberculosis; test: Antimycobacterial activity against Mycobacterium tuberculosis H37Rv 331/88 assessed as complete growth inhibition after 14 days; format: functional; details: H37Rv 331/88, 336 h
Procedure, shortened: (§2)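 M. tuberculosis 331/88 (H37Rv) inoculum diluted 10-3, M. avium 330/88 diluted 10-5. MIC is the lowest concentration giving complete growth inhibition. Isoniazid and p-aminosalicylic acid as references. Quadruplicate, repeated twice.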

[5] = test system: Mycobacterium tuberculosis; test: Antimycobacterial activity against Mycobacterium tuberculosis H37Rv 331/88 assessed as complete growth inhibition after 21 days; format: functional; details: H37Rv 331/88, 504 h; procedure, shortened: as §2
Mycobacterium kansasii [6] = test: Antimycobacterial activity against clinical isolate Mycobacterium kansasii 6509/96 assessed as complete growth inhibition after 14 days; format: functional; details: 6509/96, 336 h; procedure, shortened: as §1
Mycobacterium avium [7] = test: Antimycobacterial activity against Isoniazid, rifampicin, ofloxacin and ethambutol-resistant Mycobacterium avium 330/88 assessed as complete growth inhibition after 21 days; format: functional; details: 330/88, 504 h; procedure, shortened: as §2
Mycobacterium kansasii [8] = test: Antimycobacterial activity against Mycobacterium kansasii 235/80 assessed as complete growth inhibition after 14 days; format: functional; details: 235/80, 336 h; procedure, shortened: as §1
Mycobacterium avium [9] = test: Antimycobacterial activity against Isoniazid, rifampicin, ofloxacin and ethambutol-resistant Mycobacterium avium 330/88 assessed as complete growth inhibition after 14 days; format: functional; details: 330/88, 336 h; procedure, shortened: as §2
Mycobacterium kansasii [10] = test: Antimycobacterial activity against clinical isolate Mycobacterium kansasii 6509/96 assessed as complete growth inhibition after 7 days; format: functional; details: 6509/96, 168 h; procedure, shortened: as §1
Mycobacterium kansasii [11] = test: Antimycobacterial activity against Mycobacterium kansasii 235/80 assessed as complete growth inhibition after 7 days; format: functional; details: 235/80, 168 h; procedure, shortened: as §1
[12] = Selectivity index, ratio of IC50 for human HepG2 cells to MIC for Mycobacterium tuberculosis H37Rv; format: toxicity, cell-based; details: read-out: Selectivity Index
Procedure, shortened: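 Selectivity index = HepG2 IC50 / MIC. HepG2 cells (passage 3–4) grown in Eagle's MEM with 10% FBS, L-glutamine and non-essential amino acids. Compounds added from DMSO, eight concentrations in triplicate, tetrazolium-reduction colorimetric read-out.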

[13] = Selectivity index, ratio of IC50 for human HepG2 cells to MIC for atypical mycobacteria
Procedure, shortened: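 Selectivity index = HepG2 IC50 / MIC. HepG2 cells (passage 3–4) grown in Eagle's MEM with 10% FBS, L-glutamine and non-essential amino acids. Compounds added from DMSO, eight concentrations in triplicate, tetrazolium-reduction colorimetric read-out. IC50 is the concentration reducing viability to 50% of control; 10% DMSO as 0% viability.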

| SMILES | IC50 (HepG2) [µM] | MIC (Mycobacterium kansasii [1]) [µM] | inhibition [2] [%] | MIC (Mycobacterium kansasii [3]) [µM] | MIC [4] [µM] | MIC [5] [µM] | MIC (Mycobacterium kansasii [6]) [µM] | MIC (Mycobacterium avium [7]) [µM] | MIC (Mycobacterium kansasii [8]) [µM] | MIC (Mycobacterium avium [9]) [µM] | MIC (Mycobacterium kansasii [10]) [µM] | MIC (Mycobacterium kansasii [11]) [µM] | selectivity ratio [12] | Selectivity Index [13] |
| --- | --- | --- | --- | --- | --- | --- | --- | --- | --- | --- | --- | --- | --- | --- |
| O=C(Nc1ccc(Br)cc1)c1cc(Cl)ccc1OC(=O)N(c1ccccc1)c1ccccc1 | > 100 | 125 (≈ 65.2 µg/mL) | 19 | 62.5 (≈ 32.6 µg/mL) | 250 (≈ 130 µg/mL) | 250 (≈ 130 µg/mL) | 62.5 (≈ 32.6 µg/mL) | 250 (≈ 130 µg/mL) | 125 (≈ 65.2 µg/mL) | 250 (≈ 130 µg/mL) | 32 (≈ 16.7 µg/mL) | 32 (≈ 16.7 µg/mL) | – | – |
| O=C(Nc1ccccc1)c1ccccc1OC(=O)N(c1ccccc1)c1ccccc1 | 211 | 125 (≈ 51.1 µg/mL) | 8 | 125 (≈ 51.1 µg/mL) | 125 (≈ 51.1 µg/mL) | 125 (≈ 51.1 µg/mL) | 125 (≈ 51.1 µg/mL) | 62.5 (≈ 25.5 µg/mL) | 125 (≈ 51.1 µg/mL) | 62.5 (≈ 25.5 µg/mL) | 125 (≈ 51.1 µg/mL) | 62.5 (≈ 25.5 µg/mL) | 1.7 | 1.7 |
| O=C(O)CC[N+](=O)[O-] | 692 | > 1000 | 25 | > 1000 | – | > 1000 | > 1000 | > 1000 | > 1000 | > 1000 | > 1000 | > 1000 | < 0.7 | <0.7 |
| CN(C(=O)Oc1ccc(Cl)cc1C(=O)Nc1ccc(F)cc1)c1ccccc1 | 512 | 125 (≈ 49.9 µg/mL) | 14 | 125 (≈ 49.9 µg/mL) | 32 (≈ 12.8 µg/mL) | 62.5 (≈ 24.9 µg/mL) | 125 (≈ 49.9 µg/mL) | 250 (≈ 99.7 µg/mL) | 125 (≈ 49.9 µg/mL) | 250 (≈ 99.7 µg/mL) | 62.5 (≈ 24.9 µg/mL) | 62.5 (≈ 24.9 µg/mL) | 8.2 | <=8.2 |
| CN(C)C(=O)Oc1ccccc1C(=O)Nc1ccccc1 | 5990 | 1000 (≈ 284 µg/mL) | 10 | 1000 (≈ 284 µg/mL) | 1000 (≈ 284 µg/mL) | 1000 (≈ 284 µg/mL) | 1000 (≈ 284 µg/mL) | 1000 (≈ 284 µg/mL) | 1000 (≈ 284 µg/mL) | 1000 (≈ 284 µg/mL) | 1000 (≈ 284 µg/mL) | 1000 (≈ 284 µg/mL) | 6 | 6 |
| O=C(Nc1ccc(C(F)(F)F)cc1)c1cc(Cl)ccc1O | 0.36 | 4 (≈ 1.26 µg/mL) | 6 | 4 (≈ 1.26 µg/mL) | 1 (≈ 0.316 µg/mL) | 2 (≈ 0.631 µg/mL) | 4 (≈ 1.26 µg/mL) | 8 (≈ 2.53 µg/mL) | 4 (≈ 1.26 µg/mL) | 4 (≈ 1.26 µg/mL) | 2 (≈ 0.631 µg/mL) | 2 (≈ 0.631 µg/mL) | – | – |
| O=C(Nc1ccc(F)cc1)c1cc(Cl)ccc1OC(=O)N(c1ccccc1)c1ccccc1 | > 100 | 62.5 (≈ 28.8 µg/mL) | 22 | 125 (≈ 57.6 µg/mL) | 250 (≈ 115 µg/mL) | 250 (≈ 115 µg/mL) | 125 (≈ 57.6 µg/mL) | 250 (≈ 115 µg/mL) | 62.5 (≈ 28.8 µg/mL) | 250 (≈ 115 µg/mL) | 125 (≈ 57.6 µg/mL) | 62.5 (≈ 28.8 µg/mL) | – | – |
| CN(C(=O)Oc1ccccc1C(=O)Nc1ccccc1)c1ccccc1 | 280 | 500 (≈ 173 µg/mL) | 3 | 1000 (≈ 346 µg/mL) | 250 (≈ 86.6 µg/mL) | 250 (≈ 86.6 µg/mL) | 500 (≈ 173 µg/mL) | > 1000 | 500 (≈ 173 µg/mL) | > 1000 | 250 (≈ 86.6 µg/mL) | 250 (≈ 86.6 µg/mL) | 1.1 | <=1.1 |
| CN(C(=O)Oc1ccc(Cl)cc1C(=O)Nc1ccc(Cl)cc1)c1ccccc1 | 289 | 125 (≈ 51.9 µg/mL) | 17 | 125 (≈ 51.9 µg/mL) | 32 (≈ 13.3 µg/mL) | 32 (≈ 13.3 µg/mL) | 62.5 (≈ 26 µg/mL) | 250 (≈ 104 µg/mL) | 125 (≈ 51.9 µg/mL) | 250 (≈ 104 µg/mL) | 32 (≈ 13.3 µg/mL) | 62.5 (≈ 26 µg/mL) | 9 | <=9 |
| O=C(Nc1ccc(Cl)cc1)c1cc(Cl)ccc1OC(=O)N(c1ccccc1)c1ccccc1 | > 100 | 125 (≈ 59.7 µg/mL) | 20 | 62.5 (≈ 29.8 µg/mL) | 250 (≈ 119 µg/mL) | 250 (≈ 119 µg/mL) | 62.5 (≈ 29.8 µg/mL) | 250 (≈ 119 µg/mL) | 125 (≈ 59.7 µg/mL) | 250 (≈ 119 µg/mL) | 32 (≈ 15.3 µg/mL) | 32 (≈ 15.3 µg/mL) | – | – |
| O=C(Nc1ccc(C(F)(F)F)cc1)c1cc(Cl)ccc1OC(=O)N(c1ccccc1)c1ccccc1 | > 100 | 125 (≈ 63.9 µg/mL) | 21 | 125 (≈ 63.9 µg/mL) | 125 (≈ 63.9 µg/mL) | 125 (≈ 63.9 µg/mL) | 125 (≈ 63.9 µg/mL) | 250 (≈ 128 µg/mL) | 125 (≈ 63.9 µg/mL) | 250 (≈ 128 µg/mL) | 125 (≈ 63.9 µg/mL) | 125 (≈ 63.9 µg/mL) | – | – |
| CN(C)C(=O)Oc1ccc(Cl)cc1C(=O)Nc1ccc(C(F)(F)F)cc1 | 6510 | 250 (≈ 96.7 µg/mL) | 11 | 250 (≈ 96.7 µg/mL) | > 1000 | > 1000 | 250 (≈ 96.7 µg/mL) | 250 (≈ 96.7 µg/mL) | 250 (≈ 96.7 µg/mL) | 250 (≈ 96.7 µg/mL) | 250 (≈ 96.7 µg/mL) | 250 (≈ 96.7 µg/mL) | – | – |
| CN(C)C(=S)Oc1ccccc1C(=O)Nc1ccccc1 | > 500 | > 1000 | 6 | > 1000 | > 1000 | > 1000 | > 1000 | > 1000 | > 1000 | > 1000 | > 1000 | > 1000 | – | – |
| CN(C(=O)Oc1ccc(Cl)cc1C(=O)Nc1ccc(C(F)(F)F)cc1)c1ccccc1 | > 100 | 125 (≈ 56.1 µg/mL) | 16 | 125 (≈ 56.1 µg/mL) | 125 (≈ 56.1 µg/mL) | 125 (≈ 56.1 µg/mL) | 125 (≈ 56.1 µg/mL) | 250 (≈ 112 µg/mL) | 125 (≈ 56.1 µg/mL) | 250 (≈ 112 µg/mL) | 125 (≈ 56.1 µg/mL) | 125 (≈ 56.1 µg/mL) | – | – |
